According to ChEMBL document CHEMBL4334542, “Antimalarial N 1,N 3-Dialkyldioxonaphthoimidazoliums: Synthesis, Biological Activity, and Structure-activity Relationships” (ACS Med Chem Lett, 2020):
Active and inactive are the calls of the source. No cut-off for these calls is given here.

Legend:
[1] = system: Plasmodium falciparum; experiment: Antimalarial activity against asexual stage of Plasmodium falciparum 3D7 infected in erythrocytes assessed as reduction in parasite growth incubated for 48 hrs under hypoxic condition by Hoechst 33342 staining based flow cytometry; type: functional, organism-based; conditions: 3D7, 48 h
Procedure, shortened: (§1)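 Asexual Dd2 and 3D7 parasites in erythrocytes; DNA content of infected cells measured by Hoechst 33342 staining and FACS. IC50 is the concentration giving 50% of the net fluorescence of untreated control cultures; mean ± SD of n = 3 separate determinations.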

[2] = system: Plasmodium falciparum; experiment: Antimalarial activity against asexual stage of Plasmodium falciparum Dd2 infected in erythrocytes assessed as reduction in parasite growth incubated for 48 hrs under hypoxic condition by Hoechst 33342 staining based flow cytometry; type: functional, organism-based; conditions: Dd2, 48 h; procedure, shortened: as §1
[3] = system: CHO-K1; experiment: Cytotoxicity against CHOK1 cells assessed as reduction in cell viability incubated for 48 hrs by CellTiter 96 aqueous one solution assay; type: cell-based; conditions: Cricetulus griseus, CHO-K1, 48 h
Procedure, shortened: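 Cell growth measured by a tetrazolium dye assay. IC50 is the concentration reducing growth by 50% relative to untreated cultures; mean ± SD of n = 3 separate determinations.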

[4] = Redox cycling activity of the compound […] measured after 45 mins by phenol red reagent based horseradish peroxidase coupled assay
Procedure, shortened: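 Redox cycling EC50 determined by the phenol red horseradish peroxidase assay.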

[5] = system: Plasmodium falciparum; experiment: Antimalarial activity against asexual stage of Plasmodium falciparum NF54 assessed as reduction in parasite growth at 1 uM incubated for 96 hrs by SYBR Green I dye-based fluorescence assay relative to control; type: functional; design: scale not given: the % may be the effect or the level left
[6] = system: Plasmodium falciparum; experiment: Antimalarial activity against Plasmodium falciparum NF54 early gametocytes transfected with luciferase gene incubated for 48 hrs by luciferase reporter gene assay; type: functional, organism-based; conditions: NF54, 48 h
Procedure, shortened: (§2)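 Gametocytes of NF54-Pfs16-GFP-Luc, early (>95% stage II/III) or late (>90% stage IV/V); luciferase read-out. IC50 is the concentration giving 50% reduction of luminescence; mean ± SEM of n = 3 independent biological replicates.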

[7] = system: Plasmodium falciparum; experiment: Antimalarial activity against asexual stage of Plasmodium falciparum NF54 assessed as reduction in parasite growth incubated for 96 hrs by SYBR Green I dye-based fluorescence assay; type: functional, organism-based; conditions: NF54, 96 h
Procedure, shortened: (§3)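 Asexual NF54, K1 and W2 parasites; proliferation read as SYBR Green I fluorescence. IC50 is the concentration giving 50% of the net SYBR Green I fluorescence of untreated control cultures; mean ± SEM of n = 3 independent biological replicates.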

[8] = system: Plasmodium falciparum; experiment: Antimalarial activity against Plasmodium falciparum NF54 late gametocytes transfected with luciferase gene incubated for 48 hrs by luciferase reporter gene assay; type: functional, organism-based; conditions: NF54, 48 h; procedure, shortened: as §2
[9] = system: Plasmodium falciparum; experiment: Antimalarial activity against asexual stage of Plasmodium falciparum K1 assessed as reduction in parasite growth incubated for 96 hrs by SYBR Green I dye-based fluorescence assay; type: functional, organism-based; conditions: K1, 96 h; procedure, shortened: as §3
[10] = system: Plasmodium falciparum; experiment: Antimalarial activity against asexual stage of Plasmodium falciparum W2 assessed as reduction in parasite growth incubated for 96 hrs by SYBR Green I dye-based fluorescence assay; type: functional, organism-based; conditions: W2, 96 h
[11] = system: Plasmodium falciparum; experiment: Antimalarial activity against sexual stage of Plasmodium falciparum 3D7 gametocytes assessed as reduction in parasite growth incubated for 3 days by alamar blue staining based assay; type: functional, organism-based; conditions: 3D7, 72 h
[12] = system: Plasmodium falciparum; experiment: Antimalarial activity against asexual stage of Plasmodium falciparum 3D7 infected in O-positive erythrocytes assessed as reduction in parasite growth incubated for 72 hrs by SYBR Green I dye-based spectrophotometric analysis; type: functional, organism-based; conditions: 3D7, 72 h
[13] = system: Plasmodium falciparum; experiment: Antimalarial activity against Plasmodium falciparum NF54 incubated for 48 hrs by [3H]-hypoxanthine incorporation assay; type: functional, organism-based
[14] = system: Plasmodium falciparum; experiment: Antimalarial activity against Plasmodium falciparum K1 incubated for 48 hrs by [3H]-hypoxanthine incorporation assay; type: functional, organism-based
[15] = system: Plasmodium falciparum; experiment: Antimalarial activity against Plasmodium falciparum TM90C2B incubated for 48 hrs by [3H]-hypoxanthine incorporation assay; type: functional, organism-based

Work on CCCn1c2c([n+](C3CC3)c1C)C(=O)c1ccccc1C2=O yielded an IC50 [1] of 0.331 µM, an IC50 [2] of 0.0207 µM and an IC50 [3] of 5.5 µM.

With CCCCn1c(C)nc2c1C(=O)c1ccccc1C2=O the Activity [4] was “inactive” and the Activity [5] was “<=50%”.

With Cc1n(CC(C)C)c2c([n+]1CC(C)C)C(=O)c1ccccc1C2=O the IC50 [6] was 0.337 µM, the IC50 [7] was 0.00919 µM and the IC50 [8] was 0.812 µM. For the same molecule, the IC50 [9] was 0.0125 µM and the IC50 [10] was 0.00575 µM.

CCOc1ccc(N(C(C)=O)C2=C(NC)C(=O)c3ccccc3C2=O)cc1 showed an EC50 [11] of 0.122 µM and an EC50 [12] of 0.001 µM.

CC[n+]1c2c(n(C(C)C)c1C)C(=O)c1ccccc1C2=O showed an IC50 [1] of 0.0615 µM, an IC50 [2] of 0.0117 µM and an IC50 [3] of 15.1 µM.

With CCCCn1c2c([n+](CC)c1C)C(=O)c1ccccc1C2=O the Activity [4] was “Active”, the IC50 [13] was 0.001 µM and the IC50 [14] was 0.0018 µM. It also gave an IC50 [1] of 0.0042 µM, an IC50 [6] of 0.268 µM and an IC50 [7] of 0.00164 µM. For the same molecule, the IC50 [8] was 0.32 µM, the IC50 [2] was 0.0091 µM and the IC50 [3] was 37 µM. For the same molecule, the IC50 [9] was 0.0024 µM, the IC50 [15] was 0.0014 µM and the IC50 [10] was 0.00288 µM.

O=C1C(O)=C([C@H]2CC[C@H](c3ccc(Cl)cc3)CC2)C(=O)c2ccccc21 [ATOVAQUONE] showed an IC50 [13] of 0.0004 µM, an IC50 [14] of 0.0005 µM and an IC50 [1] of 0.0028 µM. The IC50 [2] was 0.0025 µM and the IC50 [15] was 11.5 µM.

For CCCC[n+]1c2c(n(C(C)C)c1C)C(=O)c1ccccc1C2=O, the IC50 [1] was 0.0116 µM, the IC50 [2] was 0.0149 µM and the IC50 [3] was 80.3 µM.

Molecule CCOc1ccc(N(C(C)=O)C2=C(N(C)C)C(=O)c3ccccc3C2=O)cc1 has an EC50 [11] of 0.319 µM and an EC50 [12] of 0.032 µM.

For CC1=CC(=O)c2ccccc2C1=O [MENADIONE], the Activity [5] was 20 - 40%.

With Cc1n(C)c2c([n+]1C(C)C)C(=O)c1ccccc1C2=O the IC50 [1] was 0.0048 µM, the IC50 [2] was 0.0161 µM and the IC50 [3] was 4.7 µM.

In the case of Cc1n(CC(C)C)c2c([n+]1C(C)C)C(=O)c1ccccc1C2=O, the IC50 [6] is reported as 0.229 µM, the IC50 [7] is reported as 0.00236 µM and the IC50 [8] is reported as 0.689 µM. It also gave an IC50 [9] of 0.00422 µM and an IC50 [10] of 0.00196 µM.

In the case of COCC[n+]1c2c(n(Cc3cnccn3)c1C)C(=O)c1ccccc1C2=O [SEPANTRONIUM BROMIDE], the IC50 [1] is reported as 0.0386 µM and the IC50 [2] is reported as 0.0459 µM.

With C[C@H]1[C@H](OC(=O)CCC(=O)O)O[C@@H]2O[C@@]3(C)CC[C@H]4[C@H](C)CC[C@@H]1[C@@]24OO3 [ARTESUNATE] the IC50 [13] was 0.0032 µM, the IC50 [14] was 0.0014 µM and the IC50 [1] was 0.0228 µM. It also gave an IC50 [6] of 0.063 µM, an IC50 [7] of 0.003 µM and an IC50 [8] of 0.259 µM. For the same molecule, the IC50 [2] was 0.0133 µM, the IC50 [9] was 0.00326 µM and the IC50 [15] was 0.0027 µM.

Molecule CCCn1c2c([n+](CCC)c1C)C(=O)c1ccccc1C2=O has an IC50 [1] of 0.0269 µM, an IC50 [2] of 0.0113 µM and an IC50 [3] of 16.2 µM.

With Cc1n(CC(C)C)c2c([n+]1C)C(=O)c1ccccc1C2=O the IC50 [6] was 0.041 µM, the IC50 [7] was 0.00192 µM and the IC50 [8] was 1.09 µM. The IC50 [9] was 0.0034 µM and the IC50 [10] was 0.00185 µM.

With CCn1c(C)nc2c1C(=O)c1ccccc1C2=O the Activity [4] was “inactive” and the Activity [5] was “<=50%”.

With CN(C)c1ccc2nc3ccc(N(C)C)cc3[s+]c2c1 [METHYLENE BLUE ANHYDROUS] the IC50 [6] was 0.095 µM and the IC50 [8] was 0.143 µM.

In the case of CCCn1c(C)nc2c1C(=O)c1ccccc1C2=O, the Activity [4] is reported as “inactive” and the Activity [5] is reported as “<=50%”.

Molecule CCCC[n+]1c2c(n(CCC)c1C)C(=O)c1ccccc1C2=O has an IC50 [1] of 0.0188 µM, an IC50 [2] of 0.0209 µM and an IC50 [3] of 26.8 µM.

In the case of CCC[n+]1c2c(n(CC(C)C)c1C)C(=O)c1ccccc1C2=O, the IC50 [6] is reported as 0.269 µM, the IC50 [7] is reported as 0.00297 µM and the IC50 [8] is reported as 0.842 µM. For the same molecule, the IC50 [9] was 0.00442 µM and the IC50 [10] was 0.00212 µM.

For CCCCCCCC[n+]1c2c(n(CC(C)C)c1C)C(=O)c1ccccc1C2=O, the IC50 [6] was 0.039 µM, the IC50 [7] was 0.00436 µM and the IC50 [8] was 0.164 µM. For the same molecule, the IC50 [9] was 0.00823 µM and the IC50 [10] was 0.0036 µM.
